Source: PubChem BioAssay
Rows were chosen to be rich in hits. Some 3.3% of all compounds tested hit in one or more screens of this group.
Jurkat viability: cytotoxicity toward Jurkat T cells, primary screen, cytotoxicity control, cell-based, Jurkat E6.1, 60K MLSMR library | Jurkat E6.1 viability, ATP luminescence, 48 h | inhibition, % at 4 µM | hit rate 1.2% among 56,000;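 active means inhibition above the mean inhibition of all tested compounds plus 3 SD, cut at about 28% in these data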
5HT1a ag: human 5-HT1a receptor agonists, primary screen, cell-based, CHO, Ga15 NFAT-bla reporter; hit rate 0.56% among 65,000; CHO 5-HT1a Ga15 NFAT-bla reporter, FRET ratio; 0% basal, 100% maximal reference agonist; activation, % at 10 µM; 5-hydroxytryptamine receptor 1A (Homo sapiens), P08908;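 active means activation above the screen-wide mean activation plus 3 SD, cut at about 19% in these data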;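 further: 0% = DMSO wells and 100% = 5-CT at EC100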
Target sequence (P08908 whole entry, looked up): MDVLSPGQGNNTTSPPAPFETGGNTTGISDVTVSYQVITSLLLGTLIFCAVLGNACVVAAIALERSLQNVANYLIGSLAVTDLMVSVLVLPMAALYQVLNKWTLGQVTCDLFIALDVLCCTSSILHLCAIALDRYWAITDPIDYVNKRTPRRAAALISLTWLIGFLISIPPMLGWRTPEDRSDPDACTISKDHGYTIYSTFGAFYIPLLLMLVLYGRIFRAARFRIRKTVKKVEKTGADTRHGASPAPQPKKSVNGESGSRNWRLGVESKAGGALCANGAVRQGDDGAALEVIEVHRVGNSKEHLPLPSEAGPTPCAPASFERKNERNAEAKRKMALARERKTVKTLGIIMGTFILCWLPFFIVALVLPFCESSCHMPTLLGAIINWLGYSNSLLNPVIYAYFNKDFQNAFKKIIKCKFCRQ
HTR1E agonist: 5-HT1E receptor agonists, primary screen, cell-based, HTS | hit rate 0.69% among 65,000 | AID 574, 2007 | CHO 5-HT1E Ga15 NFAT-bla reporter, FRET; 0% DMSO wells, 100% control agonist wells | 5-hydroxytryptamine receptor 1E (Homo sapiens), P28566 | activation, % at 6 µM;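 active means activation above a set limit, the screen-wide mean activation plus 3 SD, cut at about 8.5% in these data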;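 further: 100% = positive control agonist at 1 µM giving full maximal response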
HEK293 NFkB inh: inhibitors of PMA/ionomycin-induced NF-kB reporter, primary screen, antigen receptor NF-kB inhibitor project, cell-based, HEK-293 luciferase reporter, luminescence. HEK-293 NF-kB luciferase reporter. inhibition, % at 3 µM. hit rate 0.21% among 62,000. AID 465, 2006;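 active means inhibition above the mean of all tested compounds plus 3 SD, cut at about 40% in these data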;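 further: 0% = stimulated DMSO wells and 100% = 10 µM reference inhibitor 5653914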
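Timing: 1 h pretreatment, 16 h stimulation, 37 °C; system: HEK-293 cells with stable firefly luciferase reporter driven by four HIV NF-kB elements; doses: 3 µM once, 0.30% DMSO; measured by: luciferase luminescence; control set: DMSO and 10 µM reference inhibitor; repeats: single test; reagent: PMA plus ionomycin mix as NF-kB-activating stimulus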
5HT1a antag: human 5-HT1a receptor antagonists, primary screen, cell-based, CHO, Ga15 NFAT-bla reporter; 5-hydroxytryptamine receptor 1A (Homo sapiens), P08908; CHO 5-HT1a Ga15 NFAT-bla reporter, antagonist mode; inhibition, % at 10 µM; hit rate 0.68% among 62,000; AID 612, 2007;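 active means inhibition above the mean of all tested compounds plus 3 SD, cut at about 43% in these data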;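 further: receptor stimulated by 5-CT agonist at 100 nM near EC80; beta-lactamase reporter measured by ratiometric fluorescence of a cleavable substrate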
5HT1E antag: 5-HT1E receptor antagonists, primary screen, cell-based, HTS. hit rate 0.99% among 65,000. AID 571, 2007. CHO 5-HT1E Ga15 NFAT-bla reporter, FRET, antagonist. 5-hydroxytryptamine receptor 1E (Homo sapiens), P28566. inhibition, % at 6 µM;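 active means inhibition above a set limit, the mean inhibition across every tested compound plus 3 SD, cut at about 29% in these data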;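 further: signal is the 460 over 535 nm emission ratio of beta-lactamase substrate; 0% = agonist plus DMSO wells and 100% = wells without agonist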
* hit, by the source's call.

How did Cc1cc(C)nc(N2CCC(C(=O)N3CCN(c4cc(Cl)ccc4C)CC3)CC2)n1 do in these assays?
Jurkat viability: -1; 5HT1a ag: 1; HTR1E agonist: 0; HEK293 NFkB inh: 22; 5HT1a antag: 17; 5HT1E antag: -8

Results for COc1ccc(C(C)(C)C)cc1NC(=O)Nc1ccc2c(c1)OCO2 ?
Jurkat viability: -6; 5HT1a ag: -2; HTR1E agonist: 0; HEK293 NFkB inh: 12; 5HT1a antag: 27; 5HT1E antag: 16

How did COc1cc2c(cc1OC)CN(S(C)(=O)=O)CC2 do in these assays?
Jurkat viability: -6; 5HT1a ag: -1; HTR1E agonist: 0; HEK293 NFkB inh: 4; 5HT1a antag: 4; 5HT1E antag: 12

How did Cc1ccc(NC(=O)CSc2n[nH]c(-c3ccncc3)n2)cc1 do in these assays?
Jurkat viability: 3; 5HT1a ag: 2; HTR1E agonist: 0; HEK293 NFkB inh: 17; 5HT1a antag: -17; 5HT1E antag: -3

What do the screens show for `Cc1nn(-c2ccccc2)c(OC(=O)c2cccs2)c1S(=O)(=O)c1ccccc1`?
Jurkat viability: -3; 5HT1a ag: 81*; HTR1E agonist: -1; HEK293 NFkB inh: 0; 5HT1a antag: -6; 5HT1E antag: 4

How did COc1ccccc1N1CCN(C2=CC(=O)CCC2)CC1 do in these assays?
5HT1a ag: 6; HTR1E agonist: 32*; HEK293 NFkB inh: -3; 5HT1a antag: 18; 5HT1E antag: 0

Results for COc1ccc(C(=O)n2c(-c3ccco3)nc3ccccc32)cc1 ?
Jurkat viability: 78*; 5HT1a ag: -2; HTR1E agonist: 2; HEK293 NFkB inh: 23; 5HT1a antag: 35; 5HT1E antag: 28

How did O=C(CSCc1ccccc1)Nc1nccs1 do in these assays?
Jurkat viability: 2; 5HT1a ag: -3; HTR1E agonist: 0; HEK293 NFkB inh: 8; 5HT1a antag: -8; 5HT1E antag: 1

Results for CC1(C)NC(C)(C)C(O)(C(N)=O)C1=O (stereo not drawn) ?
Jurkat viability: 6; 5HT1a ag: -3; HTR1E agonist: 1; HEK293 NFkB inh: 3; 5HT1a antag: -8; 5HT1E antag: 0

What do the screens show for `Cc1ccc(C2c3c(oc4ccccc4c3=O)C(=O)N2c2nnc(C(C)C)s2)o1` (stereo not drawn)?
Jurkat viability: 1; 5HT1a ag: -1; HTR1E agonist: 2; HEK293 NFkB inh: 8; 5HT1a antag: 1; 5HT1E antag: 32*

How did O=C(CSc1nnnn1-c1ccccc1)Nc1nsc(-c2ccc(Cl)cc2)n1 do in these assays?
Jurkat viability: -6; 5HT1a ag: 0; HTR1E agonist: 1; HEK293 NFkB inh: 7; 5HT1a antag: 50*; 5HT1E antag: -11

How did COc1cccc(OC)c1OCCNCCO do in these assays?
Jurkat viability: 2; 5HT1a ag: 0; HTR1E agonist: 1; HEK293 NFkB inh: 23; 5HT1a antag: 1; 5HT1E antag: 0

How did O=C(Cn1nc(Cc2cccnc2)c2ccccc2c1=O)N1CCN(C(=O)c2ccco2)CC1 do in these assays?
Jurkat viability: 0; 5HT1a ag: -6; HTR1E agonist: 0; HEK293 NFkB inh: 14; 5HT1a antag: -6; 5HT1E antag: 2

Results for COc1ccc(N2CCN(C(=O)c3ccc(CNc4c(N5CCOCC5)c(=O)c4=O)cc3)CC2)cc1 ?
Jurkat viability: -1; 5HT1a ag: 1; HTR1E agonist: 5; HEK293 NFkB inh: 5; 5HT1a antag: -4; 5HT1E antag: 13

Results for COc1cc2c(cc1OC)C(COc1ccc3c(C)cc(=O)oc3c1)N(C(=O)c1ccco1)CC2 (stereo not drawn) ?
5HT1a ag: 2; HTR1E agonist: 0; HEK293 NFkB inh: 12; 5HT1a antag: 6; 5HT1E antag: 30*

How did O=c1c2[nH]c3ccc(F)cc3c2ncn1CCCN1CCOCC1 do in these assays?
Jurkat viability: -4; 5HT1a ag: 0; HTR1E agonist: 0; HEK293 NFkB inh: 4; 5HT1a antag: -3; 5HT1E antag: -1

How did COc1ccccc1N1CCN(c2ccc(-c3ccccc3)nn2)CC1 do in these assays?
5HT1a ag: -1; HTR1E agonist: 0; HEK293 NFkB inh: 8; 5HT1a antag: 38; 5HT1E antag: 51*

What do the screens show for `CCOC(=O)C1CCCN(C(=O)COC(=O)C2=COCCO2)C1` (stereo not drawn)?
Jurkat viability: -4; 5HT1a ag: 2; HTR1E agonist: 1; HEK293 NFkB inh: 18; 5HT1a antag: 6; 5HT1E antag: -3

How did CCCn1c(Sc2nnnn2-c2ccccc2)n[nH]c1=O do in these assays?
Jurkat viability: -2; 5HT1a ag: -2; HTR1E agonist: 1; HEK293 NFkB inh: 11; 5HT1a antag: 0; 5HT1E antag: 4

Results for CCOC(=O)c1oc2ccccc2c1CSc1nnnn1-c1ccc(C)cc1 ?
Jurkat viability: 1; 5HT1a ag: -5; HTR1E agonist: 0; HEK293 NFkB inh: 17; 5HT1a antag: 32; 5HT1E antag: -1

What do the screens show for `Cc1ccc(N(C(=O)C2CCCC2)C2C=CS(=O)(=O)C2)cc1C` (stereo not drawn)?
Jurkat viability: -5; 5HT1a ag: -1; HTR1E agonist: 0; HEK293 NFkB inh: 20; 5HT1a antag: -10; 5HT1E antag: -6

What do the screens show for `CNc1nc2c(c(=O)n(C)c(=O)n2C)n1Cc1ccccc1`?
Jurkat viability: 45*; 5HT1a ag: -2; HTR1E agonist: 0; HEK293 NFkB inh: 14; 5HT1a antag: 1; 5HT1E antag: 8

What do the screens show for `Cc1csc(Sc2nc3c(c(=O)[nH]c(=O)n3C)n2CCCc2ccccc2)n1`?
Jurkat viability: -8; 5HT1a ag: -3; HTR1E agonist: 2; HEK293 NFkB inh: 5; 5HT1a antag: 7; 5HT1E antag: 1

How did CCCCC(CC)Cn1c(N)c(C#N)c2nc3ccccc3nc21 (stereo not drawn) do in these assays?
Jurkat viability: -2; 5HT1a ag: 46*; HTR1E agonist: 17*; HEK293 NFkB inh: 5; 5HT1a antag: -68; 5HT1E antag: -14

How did COc1ccc(CC(=O)Nc2cccc(-c3nnc(-c4cccc(C)c4)o3)c2)cc1OC do in these assays?
Jurkat viability: 43*; 5HT1a ag: -1; HTR1E agonist: 2; HEK293 NFkB inh: 0; 5HT1a antag: 92*; 5HT1E antag: 80*

How did CCN(CC)c1nc(C#N)cc(-c2ccc(OC)cc2)n1 do in these assays?
Jurkat viability: 41*; 5HT1a ag: 3; HTR1E agonist: 1; HEK293 NFkB inh: 38; 5HT1a antag: 26; 5HT1E antag: 23

How did CC(C)n1c(N2CCN(CC(=O)NCc3cccs3)CC2)nc2ccccc21 do in these assays?
Jurkat viability: 6; 5HT1a ag: -3; HTR1E agonist: -1; HEK293 NFkB inh: 5; 5HT1a antag: -1; 5HT1E antag: -5
